# Tested on: HEK-293T
# Assay: Multiplex assay against HEK293T;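 for Population Tubulin-Different-Phenotype (%): share of the cells with healthy nuclei that show this phenotype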
# Format: toxicity, cell-based
# Settings: human
# Outline: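 Four dyes were applied at seeding to live cells: Hoechst33342, BioTracker Green Microtubule Cytoskeleton Dye, MitoTracker Red and Annexin V Alexa Fluor 680. Imaging after compound addition used a CQ1 microscope at 37°C and 5% CO2. CellPathfinder machine-learning gating then sorted cells into Hoechst high-intensity objects or normal cells, normal cells into healthy, pyknosed or fragmented nuclei, and pyknosed cells into mitotic or apoptotic, with tubulin, mitochondrial-mass and membrane-permeability phenotypes given as per cents of healthy-nucleus cells.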
# [1] = 12 h, 1 µM, compound concentration 1 uM, replicate 1
# [2] = 12 h, 1 µM, compound concentration 1 uM, replicate 2
# [3] = 12 h, 10 µM, compound concentration 10 uM, replicate 1
# [4] = 12 h, 10 µM, compound concentration 10 uM, replicate 2
# [5] = 24 h, 1 µM, compound concentration 1 uM, replicate 1
# [6] = 24 h, 1 µM, compound concentration 1 uM, replicate 2
# [7] = 24 h, 10 µM, compound concentration 10 uM, replicate 1
# [8] = 24 h, 10 µM, compound concentration 10 uM, replicate 2
# [9] = 48 h, 1 µM, compound concentration 1 uM, replicate 1
# [10] = 48 h, 1 µM, compound concentration 1 uM, replicate 2
# [11] = 48 h, 10 µM, compound concentration 10 uM, replicate 1
# [12] = 48 h, 10 µM, compound concentration 10 uM, replicate 2
smiles,measurement,setting,value
CC(C)c1noc(N2CCC(COc3ccc(-c4ccc(S(C)(=O)=O)cc4)nc3)CC2)n1 [GSK-1292263],Population Apoptotic (%),[1],36%
same,Population Fragmented Nuclei (%),[1],14%
same,Population Healthy Nuclei (%),[1],31%
same,Population Hoechst High Intensity Objects (%),[1],14%
same,Population Membrane Permeable-Phenotype (%),[1],8%
same,Population Mitochondria Different-Phenotype (%),[1],65%
same,Population Mitotic Cells (%),[1],63%
same,Population Normal (%),[1],85%
same,Population Pyknosed Nuclei (%),[1],54%
same,Population Tubulin-Different-Phenotype (%),[1],34%
same,Total Cell Count,[1],304
same,Population Apoptotic (%),[2],12%
same,Population Fragmented Nuclei (%),[2],2%
same,Population Healthy Nuclei (%),[2],50%
same,Population Hoechst High Intensity Objects (%),[2],1%
same,Population Membrane Permeable-Phenotype (%),[2],7%
same,Population Mitochondria Different-Phenotype (%),[2],15%
same,Population Mitotic Cells (%),[2],87%
same,Population Normal (%),[2],98%
same,Population Pyknosed Nuclei (%),[2],46%
same,Population Tubulin-Different-Phenotype (%),[2],16%
same,Total Cell Count,[2],228
same,Population Apoptotic (%),[3],50%
same,Population Fragmented Nuclei (%),[3],14%
same,Population Healthy Nuclei (%),[3],11%
same,Population Hoechst High Intensity Objects (%),[3],18%
same,Population Membrane Permeable-Phenotype (%),[3],16%
same,Population Mitochondria Different-Phenotype (%),[3],68%
same,Population Mitotic Cells (%),[3],50%
same,Population Normal (%),[3],81%
same,Population Pyknosed Nuclei (%),[3],74%
same,Population Tubulin-Different-Phenotype (%),[3],72%
same,Total Cell Count,[3],276
same,Population Apoptotic (%),[4],13%
same,Population Fragmented Nuclei (%),[4],7%
same,Population Healthy Nuclei (%),[4],20%
same,Population Hoechst High Intensity Objects (%),[4],12%
same,Population Membrane Permeable-Phenotype (%),[4],8%
same,Population Mitochondria Different-Phenotype (%),[4],26%
same,Population Mitotic Cells (%),[4],86%
same,Population Normal (%),[4],87%
same,Population Pyknosed Nuclei (%),[4],72%
same,Population Tubulin-Different-Phenotype (%),[4],26%
same,Total Cell Count,[4],131
same,Population Apoptotic (%),[5],39%
same,Population Fragmented Nuclei (%),[5],15%
same,Population Healthy Nuclei (%),[5],32%
same,Population Hoechst High Intensity Objects (%),[5],19%
same,Population Membrane Permeable-Phenotype (%),[5],2%
same,Population Mitochondria Different-Phenotype (%),[5],57%
same,Population Mitotic Cells (%),[5],60%
same,Population Normal (%),[5],80%
same,Population Pyknosed Nuclei (%),[5],51%
same,Population Tubulin-Different-Phenotype (%),[5],37%
same,Total Cell Count,[5],316
same,Population Apoptotic (%),[6],15%
same,Population Fragmented Nuclei (%),[6],6%
same,Population Healthy Nuclei (%),[6],62%
same,Population Hoechst High Intensity Objects (%),[6],3%
same,Population Membrane Permeable-Phenotype (%),[6],8%
same,Population Mitochondria Different-Phenotype (%),[6],14%
same,Population Mitotic Cells (%),[6],84%
same,Population Normal (%),[6],96%
same,Population Pyknosed Nuclei (%),[6],31%
same,Population Tubulin-Different-Phenotype (%),[6],31%
same,Total Cell Count,[6],270
same,Population Apoptotic (%),[7],58%
same,Population Fragmented Nuclei (%),[7],15%
same,Population Healthy Nuclei (%),[7],12%
same,Population Hoechst High Intensity Objects (%),[7],23%
same,Population Membrane Permeable-Phenotype (%),[7],7%
same,Population Mitochondria Different-Phenotype (%),[7],78%
same,Population Mitotic Cells (%),[7],41%
same,Population Normal (%),[7],76%
same,Population Pyknosed Nuclei (%),[7],72%
same,Population Tubulin-Different-Phenotype (%),[7],75%
same,Total Cell Count,[7],298
same,Population Apoptotic (%),[8],14%
same,Population Fragmented Nuclei (%),[8],7%
same,Population Healthy Nuclei (%),[8],38%
same,Population Hoechst High Intensity Objects (%),[8],9%
same,Population Membrane Permeable-Phenotype (%),[8],4%
same,Population Mitochondria Different-Phenotype (%),[8],32%
same,Population Mitotic Cells (%),[8],85%
same,Population Normal (%),[8],90%
same,Population Pyknosed Nuclei (%),[8],53%
same,Population Tubulin-Different-Phenotype (%),[8],55%
same,Total Cell Count,[8],139
same,Population Apoptotic (%),[9],37%
same,Population Fragmented Nuclei (%),[9],16%
same,Population Healthy Nuclei (%),[9],41%
same,Population Hoechst High Intensity Objects (%),[9],14%
same,Population Membrane Permeable-Phenotype (%),[9],4%
same,Population Mitochondria Different-Phenotype (%),[9],32%
same,Population Mitotic Cells (%),[9],62%
same,Population Normal (%),[9],85%
same,Population Pyknosed Nuclei (%),[9],42%
same,Population Tubulin-Different-Phenotype (%),[9],35%
same,Total Cell Count,[9],377
same,Population Apoptotic (%),[10],14%
same,Population Fragmented Nuclei (%),[10],4%
same,Population Healthy Nuclei (%),[10],80%
same,Population Hoechst High Intensity Objects (%),[10],4%
same,Population Membrane Permeable-Phenotype (%),[10],8%
same,Population Mitochondria Different-Phenotype (%),[10],3%
same,Population Mitotic Cells (%),[10],85%
same,Population Normal (%),[10],95%
same,Population Pyknosed Nuclei (%),[10],14%
same,Population Tubulin-Different-Phenotype (%),[10],22%
same,Total Cell Count,[10],482
same,Population Apoptotic (%),[11],63%
same,Population Fragmented Nuclei (%),[11],24%
same,Population Healthy Nuclei (%),[11],10%
same,Population Hoechst High Intensity Objects (%),[11],25%
same,Population Membrane Permeable-Phenotype (%),[11],8%
same,Population Mitochondria Different-Phenotype (%),[11],37%
same,Population Mitotic Cells (%),[11],36%
same,Population Normal (%),[11],74%
same,Population Pyknosed Nuclei (%),[11],64%
same,Population Tubulin-Different-Phenotype (%),[11],58%
same,Total Cell Count,[11],296
same,Population Apoptotic (%),[12],14%
same,Population Fragmented Nuclei (%),[12],8%
same,Population Healthy Nuclei (%),[12],62%
same,Population Hoechst High Intensity Objects (%),[12],3%
same,Population Membrane Permeable-Phenotype (%),[12],12%
same,Population Mitochondria Different-Phenotype (%),[12],12%
same,Population Mitotic Cells (%),[12],85%
same,Population Normal (%),[12],96%
same,Population Pyknosed Nuclei (%),[12],28%
same,Population Tubulin-Different-Phenotype (%),[12],54%
same,Total Cell Count,[12],176
COc1cc2ncn(-c3cc(OCc4ccccc4C(F)(F)F)c(C(N)=O)s3)c2cc1OC [GW843682X],Population Apoptotic (%),[1],62%
same,Population Fragmented Nuclei (%),[1],14%
same,Population Healthy Nuclei (%),[1],44%
same,Population Hoechst High Intensity Objects (%),[1],13%
same,Population Membrane Permeable-Phenotype (%),[1],5%
same,Population Mitochondria Different-Phenotype (%),[1],84%
same,Population Mitotic Cells (%),[1],37%
same,Population Normal (%),[1],86%
same,Population Pyknosed Nuclei (%),[1],40%
same,Population Tubulin-Different-Phenotype (%),[1],64%
same,Total Cell Count,[1],252
same,Population Apoptotic (%),[2],25%
same,Population Fragmented Nuclei (%),[2],4%
same,Population Healthy Nuclei (%),[2],38%
same,Population Hoechst High Intensity Objects (%),[2],2%
same,Population Membrane Permeable-Phenotype (%),[2],11%
same,Population Mitochondria Different-Phenotype (%),[2],34%
same,Population Mitotic Cells (%),[2],74%
same,Population Normal (%),[2],97%
same,Population Pyknosed Nuclei (%),[2],56%
same,Population Tubulin-Different-Phenotype (%),[2],47%
same,Total Cell Count,[2],208
same,Population Apoptotic (%),[3],57%
same,Population Fragmented Nuclei (%),[3],12%
same,Population Healthy Nuclei (%),[3],54%
same,Population Hoechst High Intensity Objects (%),[3],14%
same,Population Membrane Permeable-Phenotype (%),[3],9%
same,Population Mitochondria Different-Phenotype (%),[3],97%
same,Population Mitotic Cells (%),[3],42%
same,Population Normal (%),[3],85%
same,Population Pyknosed Nuclei (%),[3],33%
same,Population Tubulin-Different-Phenotype (%),[3],97%
same,Total Cell Count,[3],272
same,Population Apoptotic (%),[4],31%
same,Population Fragmented Nuclei (%),[4],11%
same,Population Healthy Nuclei (%),[4],50%
same,Population Hoechst High Intensity Objects (%),[4],4%
same,Population Membrane Permeable-Phenotype (%),[4],11%
same,Population Mitochondria Different-Phenotype (%),[4],88%
same,Population Mitotic Cells (%),[4],68%
same,Population Normal (%),[4],96%
same,Population Pyknosed Nuclei (%),[4],38%
same,Population Tubulin-Different-Phenotype (%),[4],99%
same,Total Cell Count,[4],250
same,Population Apoptotic (%),[5],56%
same,Population Fragmented Nuclei (%),[5],11%
same,Population Healthy Nuclei (%),[5],39%
same,Population Hoechst High Intensity Objects (%),[5],19%
same,Population Membrane Permeable-Phenotype (%),[5],7%
same,Population Mitochondria Different-Phenotype (%),[5],81%
same,Population Mitotic Cells (%),[5],43%
same,Population Normal (%),[5],80%
same,Population Pyknosed Nuclei (%),[5],49%
same,Population Tubulin-Different-Phenotype (%),[5],73%
same,Total Cell Count,[5],252
same,Population Apoptotic (%),[6],24%
same,Population Fragmented Nuclei (%),[6],5%
same,Population Healthy Nuclei (%),[6],41%
same,Population Hoechst High Intensity Objects (%),[6],4%
same,Population Membrane Permeable-Phenotype (%),[6],3%
same,Population Mitochondria Different-Phenotype (%),[6],43%
same,Population Mitotic Cells (%),[6],75%
same,Population Normal (%),[6],95%
same,Population Pyknosed Nuclei (%),[6],53%
same,Population Tubulin-Different-Phenotype (%),[6],65%
same,Total Cell Count,[6],205
same,Population Apoptotic (%),[7],71%
same,Population Fragmented Nuclei (%),[7],11%
same,Population Healthy Nuclei (%),[7],57%
same,Population Hoechst High Intensity Objects (%),[7],15%
same,Population Membrane Permeable-Phenotype (%),[7],6%
same,Population Mitochondria Different-Phenotype (%),[7],96%
same,Population Mitotic Cells (%),[7],28%
same,Population Normal (%),[7],84%
same,Population Pyknosed Nuclei (%),[7],31%
same,Population Tubulin-Different-Phenotype (%),[7],90%
same,Total Cell Count,[7],270
same,Population Apoptotic (%),[8],57%
same,Population Fragmented Nuclei (%),[8],14%
same,Population Healthy Nuclei (%),[8],53%
same,Population Hoechst High Intensity Objects (%),[8],3%
same,Population Membrane Permeable-Phenotype (%),[8],3%
same,Population Mitochondria Different-Phenotype (%),[8],95%
same,Population Mitotic Cells (%),[8],42%
same,Population Normal (%),[8],96%
same,Population Pyknosed Nuclei (%),[8],32%
same,Population Tubulin-Different-Phenotype (%),[8],96%
same,Total Cell Count,[8],264
same,Population Apoptotic (%),[9],53%
same,Population Fragmented Nuclei (%),[9],17%
same,Population Healthy Nuclei (%),[9],31%
same,Population Hoechst High Intensity Objects (%),[9],17%
same,Population Membrane Permeable-Phenotype (%),[9],3%
same,Population Mitochondria Different-Phenotype (%),[9],84%
same,Population Mitotic Cells (%),[9],46%
same,Population Normal (%),[9],82%
same,Population Pyknosed Nuclei (%),[9],50%
same,Population Tubulin-Different-Phenotype (%),[9],72%
same,Total Cell Count,[9],248
same,Population Apoptotic (%),[10],55%
same,Population Fragmented Nuclei (%),[10],7%
same,Population Healthy Nuclei (%),[10],63%
same,Population Hoechst High Intensity Objects (%),[10],2%
same,Population Membrane Permeable-Phenotype (%),[10],13%
same,Population Mitochondria Different-Phenotype (%),[10],36%
same,Population Mitotic Cells (%),[10],44%
same,Population Normal (%),[10],97%
same,Population Pyknosed Nuclei (%),[10],29%
same,Population Tubulin-Different-Phenotype (%),[10],67%
same,Total Cell Count,[10],220
same,Population Apoptotic (%),[11],72%
same,Population Fragmented Nuclei (%),[11],18%
same,Population Healthy Nuclei (%),[11],46%
same,Population Hoechst High Intensity Objects (%),[11],12%
same,Population Membrane Permeable-Phenotype (%),[11],3%
same,Population Mitochondria Different-Phenotype (%),[11],96%
same,Population Mitotic Cells (%),[11],27%
same,Population Normal (%),[11],87%
same,Population Pyknosed Nuclei (%),[11],34%
same,Population Tubulin-Different-Phenotype (%),[11],85%
same,Total Cell Count,[11],260
same,Population Apoptotic (%),[12],59%
same,Population Fragmented Nuclei (%),[12],7%
same,Population Healthy Nuclei (%),[12],42%
same,Population Hoechst High Intensity Objects (%),[12],4%
same,Population Membrane Permeable-Phenotype (%),[12],7%
same,Population Mitochondria Different-Phenotype (%),[12],92%
same,Population Mitotic Cells (%),[12],40%
same,Population Normal (%),[12],95%
same,Population Pyknosed Nuclei (%),[12],50%
same,Population Tubulin-Different-Phenotype (%),[12],92%
same,Total Cell Count,[12],247

# From ChEMBL document CHEMBL4689842, “EUbOPEN Chemogenomics Library wave 1” (2021)
